Data as given in ChEMBL document CHEMBL2346557 (Bioorg Med Chem, 2013).
≈ marks a conversion by molar mass, not a printed value. Calls of active or inactive are those of the source. No cut-off for these calls is given here.

Experiments:
[1] = biological target: Voltage-gated inwardly rectifying potassium channel KCNH2 (Homo sapiens, UniProt Q12809); assay: Inhibition of human ERG
[2] = test system: Salmonella typhimurium; assay: Genotoxicity in Salmonella typhimurium by Ames test; assay type: toxicity, organism-based; conditions: salmonella enterica subsp. enterica serovar typhimurium
[3] = biological target: Cytochrome P450 3A4 (Homo sapiens, UniProt P08684); assay: Inhibition of CYP3A4 (unknown origin); assay type: ADME
Cytochrome P450 3A4, sequence (P08684 whole entry): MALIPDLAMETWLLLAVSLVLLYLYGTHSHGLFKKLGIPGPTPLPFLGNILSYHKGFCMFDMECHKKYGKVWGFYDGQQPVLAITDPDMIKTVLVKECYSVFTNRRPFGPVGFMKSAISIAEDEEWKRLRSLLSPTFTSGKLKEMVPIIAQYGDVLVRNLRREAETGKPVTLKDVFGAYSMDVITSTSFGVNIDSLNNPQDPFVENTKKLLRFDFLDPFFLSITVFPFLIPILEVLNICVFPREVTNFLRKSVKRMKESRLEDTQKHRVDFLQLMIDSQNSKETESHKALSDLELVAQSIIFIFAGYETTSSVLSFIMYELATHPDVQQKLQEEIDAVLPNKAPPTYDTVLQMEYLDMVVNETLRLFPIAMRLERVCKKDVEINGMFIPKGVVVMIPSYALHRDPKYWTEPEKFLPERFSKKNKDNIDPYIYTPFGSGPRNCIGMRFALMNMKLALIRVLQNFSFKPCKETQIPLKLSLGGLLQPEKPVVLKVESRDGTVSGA

[4] = biological target: Cytochrome P450 2D6 (Homo sapiens, UniProt P10635); assay: Inhibition of CYP2D6 (unknown origin); assay type: ADME
Cytochrome P450 2D6, sequence (P10635 whole entry): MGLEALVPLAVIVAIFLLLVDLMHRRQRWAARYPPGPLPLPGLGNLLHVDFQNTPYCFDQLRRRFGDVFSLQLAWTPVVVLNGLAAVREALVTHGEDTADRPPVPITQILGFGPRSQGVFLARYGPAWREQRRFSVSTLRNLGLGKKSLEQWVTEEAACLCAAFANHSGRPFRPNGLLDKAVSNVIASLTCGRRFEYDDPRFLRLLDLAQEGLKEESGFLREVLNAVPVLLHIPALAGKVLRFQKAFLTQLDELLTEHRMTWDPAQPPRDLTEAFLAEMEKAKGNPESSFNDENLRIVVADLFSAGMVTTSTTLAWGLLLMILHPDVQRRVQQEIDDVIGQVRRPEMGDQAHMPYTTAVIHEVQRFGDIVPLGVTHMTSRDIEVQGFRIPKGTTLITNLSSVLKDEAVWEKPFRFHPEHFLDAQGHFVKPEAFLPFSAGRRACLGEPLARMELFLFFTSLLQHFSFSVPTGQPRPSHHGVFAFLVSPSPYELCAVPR

[5] = Solubility of the compound; assay type: physicochemical
[6] = Volume of distribution at steady state in beagle dog at 10 mg/kg, iv; assay type: ADME, organism-based, Canis lupus familiaris; parameters: dose 10 mg/kg, route intravenous; conditions: in vivo, read-out: Vdss
[7] = test system: Rattus norvegicus; assay: Oral bioavailability in Sprague-Dawley rat at 50 mg/kg; assay type: ADME, organism-based; conditions: in vivo
Procedure, shortened: (§1)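 Sprague–Dawley rats (n = 3) were dosed orally with an emulsion in 30% Labrafil. Blood was sampled from 0 to 24 h (0, 5, 15, 30 min; 1, 2, 4, 8, 24 h). Bioavailability was derived against the IV arm.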

[8] = Volume of distribution at steady state in Sprague-Dawley rat at 10 mg/kg, iv; assay type: ADME, organism-based; parameters: dose 10 mg/kg, route intravenous; conditions: in vivo, read-out: Vdss
[9] = Tmax in Sprague-Dawley rat at 50 mg/kg, po; assay type: ADME, organism-based; parameters: dose 50 mg/kg, route oral; conditions: in vivo; procedure, shortened: as §1
[10] = test system: Canis familiaris; assay: Total unbound Cmax in beagle dog at 30 mg/kg, po; assay type: ADME, organism-based, Canis lupus familiaris; parameters: dose 30 mg/kg, route oral; conditions: in vivo
Procedure, shortened: (§2)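 Beagles (n = 3) were given an oral emulsion in 30% Labrafil. Blood was collected at 0, 5, 15 and 30 min and at 1, 2, 4, 8 and 24 h. Bioavailability was derived relative to IV dosing.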

[11] = Clearance in beagle dog at 10 mg/kg, iv; assay type: ADME, organism-based, Canis lupus familiaris; parameters: dose 10 mg/kg, route intravenous; conditions: in vivo
[12] = Clearance in Sprague-Dawley rat at 10 mg/kg, iv; assay type: ADME, organism-based; parameters: dose 10 mg/kg, route intravenous; conditions: in vivo
[13] = test system: Canis familiaris; assay: Total unbound AUC (0 to infinity) in beagle dog at 30 mg/kg, po; assay type: ADME, organism-based, Canis lupus familiaris; parameters: dose 30 mg/kg, route oral; conditions: in vivo; procedure, shortened: as §2
[14] = test system: Canis familiaris; assay: Total unbound AUC (0 to infinity) in beagle dog at 10 mg/kg, iv; assay type: ADME, organism-based, Canis lupus familiaris; parameters: dose 10 mg/kg, route intravenous; conditions: in vivo
[15] = Terminal half life in beagle dog at 10 mg/kg, iv; assay type: ADME, organism-based, Canis lupus familiaris; parameters: dose 10 mg/kg, route intravenous; conditions: in vivo, read-out: beta t1/2 (converted)
[16] = Metabolic stability in rat liver microsomes assessed as compound ramaining at 2 uM measured at 1 hr; assay type: ADME, Microsome; conditions: read-out: Stability
Procedure, shortened: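 Rat liver microsomes at 0.5 mg/mL final, with 5 mM MgCl2 and 5 mM PBS. The reaction was started with 1 mM NADPH final and run at 37 °C. The negative control used water in place of NADPH; verapamil was the positive control. Read-out was % parent remaining at 1 h.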

[17] = Metabolic stability in monkey liver microsomes assessed as compound remaining at 2 uM measured at 1 hr; assay type: ADME, Macaca mulatta, Microsome; conditions: rhesus monkey, read-out: Stability
Procedure, shortened: (§3)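 Liver microsomes (human, or male monkey, dog, rat or mouse) at 0.5 mg/mL final with 2 µM compound, 5 mM MgCl2 and 5 mM PBS. The reaction was started with 1 mM NADPH and run at 37 °C. Verapamil was the positive control; water replaced NADPH in the negative control. Read-out was percent parent remaining at 1 h.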

[18] = Metabolic stability in human liver microsomes assessed as compound remaining at 2 uM measured at 1 hr; assay type: ADME, Microsome; conditions: read-out: Stability; procedure, shortened: as §3
[19] = test system: Mus musculus; assay: Oral bioavailability in CD1 mouse at 50 mg/kg; assay type: ADME, organism-based; conditions: in vivo
Procedure, shortened: (§4)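 CD1 mice (n = 3 per compound) were dosed orally at 50 mg/kg as an aqueous emulsion in 30% Labrafil. Blood was drawn at 0, 5, 15 and 30 min and 1, 2, 4, 8 and 24 h. Bioavailability and other parameters were calculated from the plasma profiles and compared against the intravenous arm.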

[20] = test system: Mus musculus; assay: Total unbound AUC (0 to infinity) in CD1 mouse at 50 mg/kg, po; assay type: ADME, organism-based; parameters: dose 50 mg/kg, route oral; conditions: in vivo
[21] = AUClast in CD1 mouse at 50 mg/kg, po; assay type: ADME, organism-based; parameters: time 0 - last, dose 50 mg/kg, route oral; conditions: plasma; procedure, shortened: as §4
[22] = test system: Mus musculus; assay: Total unbound Cmax in CD1 mouse at 10 mg/kg, iv; assay type: ADME, organism-based; parameters: dose 10 mg/kg, route intravenous; conditions: in vivo
[23] = Tmax in CD1 mouse at 50 mg/kg, po; assay type: ADME, organism-based; parameters: dose 50 mg/kg, route oral; conditions: in vivo; procedure, shortened: as §4
[24] = Tmax in CD1 mouse at 10 mg/kg, iv; assay type: ADME, organism-based; parameters: dose 10 mg/kg, route intravenous; conditions: in vivo
Procedure, shortened: (§5)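 CD1 mice (n = 3 per compound) given 10 mg/kg as a single tail-vein injection in a pH 7.0 solution of 10% ethanol plus PEG400 (some compounds also with 10% DMSO). Blood was sampled at 0, 5, 15 and 30 min and 1, 2, 4, 8 and 24 h. Parameters were derived from the plasma concentration–time profiles.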

[25] = Clearance in CD1 mouse at 10 mg/kg, iv; assay type: ADME, organism-based; parameters: dose 10 mg/kg, route intravenous; conditions: in vivo; procedure, shortened: as §5
[26] = biological target: T1, Glucocorticoid receptor (Homo sapiens) (UniProt P04150); assay: Transactivation of glucocorticoid receptor in HEK293 cells co-transfected with GRE assessed as induction of GRE-dependent gene expression at 100 ug/ml after 6 hrs by luciferase reporter gene assay; assay type: cell-based
T1 sequence (whole entry): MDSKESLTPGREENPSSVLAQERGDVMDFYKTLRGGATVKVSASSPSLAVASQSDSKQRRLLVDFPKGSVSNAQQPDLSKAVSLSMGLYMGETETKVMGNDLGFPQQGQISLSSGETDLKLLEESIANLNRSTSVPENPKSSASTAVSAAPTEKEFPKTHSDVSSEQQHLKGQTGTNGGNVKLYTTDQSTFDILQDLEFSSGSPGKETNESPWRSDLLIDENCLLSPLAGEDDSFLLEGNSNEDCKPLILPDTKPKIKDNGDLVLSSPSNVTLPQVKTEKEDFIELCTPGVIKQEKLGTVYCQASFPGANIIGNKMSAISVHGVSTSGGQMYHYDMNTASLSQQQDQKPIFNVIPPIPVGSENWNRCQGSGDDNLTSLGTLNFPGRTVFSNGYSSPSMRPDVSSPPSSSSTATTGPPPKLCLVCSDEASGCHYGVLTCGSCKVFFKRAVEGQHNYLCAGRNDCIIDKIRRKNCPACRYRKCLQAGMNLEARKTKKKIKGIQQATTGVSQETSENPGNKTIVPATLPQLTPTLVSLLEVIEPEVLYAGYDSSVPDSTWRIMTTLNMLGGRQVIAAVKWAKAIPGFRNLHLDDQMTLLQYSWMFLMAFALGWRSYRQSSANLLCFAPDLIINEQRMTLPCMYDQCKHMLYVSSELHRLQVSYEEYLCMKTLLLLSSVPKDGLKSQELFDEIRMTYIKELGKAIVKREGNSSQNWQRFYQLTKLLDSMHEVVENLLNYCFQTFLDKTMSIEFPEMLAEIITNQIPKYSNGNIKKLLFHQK
Procedure, shortened: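 HEK-293 cells stably transfected with a GRE-driven luciferase reporter were exposed to drug at 0.01–100 μg/ml for 6 h. Cells were washed with PBS and lysed, and luciferase activity was measured by luminometer.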

[27] = Mean residence time in CD1 mouse at 10 mg/kg, iv; assay type: ADME, organism-based; parameters: dose 10 mg/kg, route intravenous; conditions: in vivo; procedure, shortened: as §5
[28] = Terminal half life in CD1 mouse at 10 mg/kg, iv; assay type: ADME, organism-based; parameters: dose 10 mg/kg, route intravenous; conditions: in vivo, read-out: beta t1/2 (converted); procedure, shortened: as §5
[29] = Terminal half life in Sprague-Dawley rat at 10 mg/kg, iv; assay type: ADME, organism-based; parameters: dose 10 mg/kg, route intravenous; conditions: in vivo, read-out: beta t1/2 (converted)
[30] = test system: Rattus norvegicus; assay: Total unbound AUC (0 to infinity) in Sprague-Dawley rat at 10 mg/kg, iv; assay type: ADME, organism-based; parameters: dose 10 mg/kg, route intravenous; conditions: in vivo

Voltage-gated inwardly rectifying potassium channel KCNH2, sequence (Q12809 whole entry): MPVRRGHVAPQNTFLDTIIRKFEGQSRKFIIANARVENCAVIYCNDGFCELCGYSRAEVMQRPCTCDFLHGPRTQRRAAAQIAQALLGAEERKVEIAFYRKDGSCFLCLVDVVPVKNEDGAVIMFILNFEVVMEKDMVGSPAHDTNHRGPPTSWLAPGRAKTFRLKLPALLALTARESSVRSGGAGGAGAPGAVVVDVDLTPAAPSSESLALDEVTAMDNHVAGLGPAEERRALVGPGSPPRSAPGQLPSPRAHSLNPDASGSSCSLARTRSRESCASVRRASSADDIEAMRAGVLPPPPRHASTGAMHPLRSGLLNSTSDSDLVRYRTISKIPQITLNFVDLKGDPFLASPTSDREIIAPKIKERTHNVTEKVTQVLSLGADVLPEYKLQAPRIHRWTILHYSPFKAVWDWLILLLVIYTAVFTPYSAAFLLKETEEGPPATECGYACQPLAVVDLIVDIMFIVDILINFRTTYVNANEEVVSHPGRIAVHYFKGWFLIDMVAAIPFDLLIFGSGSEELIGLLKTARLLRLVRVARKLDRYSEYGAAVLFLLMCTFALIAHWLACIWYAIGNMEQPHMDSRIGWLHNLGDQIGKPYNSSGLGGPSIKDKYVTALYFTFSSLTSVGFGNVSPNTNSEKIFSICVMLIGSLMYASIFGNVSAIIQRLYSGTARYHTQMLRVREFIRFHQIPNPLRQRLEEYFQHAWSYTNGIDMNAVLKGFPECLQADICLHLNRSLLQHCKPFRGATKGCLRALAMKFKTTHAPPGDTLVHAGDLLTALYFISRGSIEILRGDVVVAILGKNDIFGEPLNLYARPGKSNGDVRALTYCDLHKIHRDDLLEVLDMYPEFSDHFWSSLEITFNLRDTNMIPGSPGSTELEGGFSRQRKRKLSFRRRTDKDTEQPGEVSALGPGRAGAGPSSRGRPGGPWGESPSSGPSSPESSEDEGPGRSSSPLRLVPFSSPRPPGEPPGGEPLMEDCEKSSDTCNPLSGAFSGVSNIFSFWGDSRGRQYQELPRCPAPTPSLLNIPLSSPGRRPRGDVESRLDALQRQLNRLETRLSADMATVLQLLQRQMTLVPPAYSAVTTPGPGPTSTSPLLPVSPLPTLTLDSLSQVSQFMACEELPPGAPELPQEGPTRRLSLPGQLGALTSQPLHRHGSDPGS

C[C@@H]1C[C@H]2[C@@H]3CCC4=CC(=O)C=C[C@]4(C)C3=CC[C@]2(C)[C@@]1(O)C(=O)CO [VAMOROLONE]
IC50 [1]: 20 µM
Activity [2]: Non-toxic
IC50 [3]: > 50 µM
IC50 [4]: > 50 µM
solubility [5]: 187 µM (≈ 66.7 µg/mL)
Vd [6]: 1.93 L/kg
F [7]: 47.8%
Vd [8]: 0.77 L/kg
Tmax [9]: 4 h
fCmax [10]: 814 ng/mL
clearance [11]: 24.7 mL/min/kg
clearance [12]: 20.2 mL/min/kg
fAUC [13]: 10844 ng·h/mL
fAUC [14]: 6791 ng·h/mL
half-life [15]: 325 min
remaining at 1 h, 2 µM [16]: 35.4%
remaining at 1 h, 2 µM [17]: 100%
remaining at 1 h, 2 µM [18]: 82%
F [19]: 74.5%
fAUC [20]: 32932 ng·h/mL
AUC(0-t) [21]: 32900 ng·h/mL
fCmax [22]: 11167 ng/mL
Tmax [23]: 2 h
Tmax [24]: 5 min
clearance [25]: 18.8 mL/min/kg
Activity [26]: inactive
MRT [27]: 40 min
half-life [28]: 21.2 min
half-life [29]: 34.8 min
fAUC [30]: 8339 ng·h/mL
